≈ marks a conversion by molar mass, not a printed value.
Key:
[1] = tested on: Human immunodeficiency virus 1; test: Antiviral activity against Human immunodeficiency virus 1 harboring reverse transcriptase E138K mutant; assay type: functional, organism-based
[2] = tested on: Liver microsomes; test: Half life in human liver microsomes at 1 uM; assay type: ADME, Microsome
Procedure, shortened: (§1)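 1 μM compound (diluted from DMSO stock via ACN) at 37 °C in 0.1 M potassium phosphate pH 7.4 with 0.1 mg/mL human liver microsomes and 5 mM MgCl2. NADPH (1.0 mM final) started the reaction.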

[3] = tested on: Liver microsomes; test: Clearance in human liver microsomes at 1 uM; assay type: ADME, Microsome; procedure, shortened: as §1
[4] = tested on: Liver microsomes; test: Half life in rat liver microsomes at 1 uM; assay type: ADME, Microsome
Procedure, shortened: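 Rat liver microsome incubation of 1 μM compound at 37 °C in 0.1 M potassium phosphate pH 7.4 with 5 mM MgCl2. NADPH (1.0 mM final) started the reaction, with ice-cold ACN quench at 0–60 min, in duplicate. […] Means of at least two experiments.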

[5] = Cytotoxicity against human TZM-bl cells; assay type: cell-based
[6] = tested on: Human immunodeficiency virus 1; test: Antiviral activity against Human immunodeficiency virus 1 NL4-3 infected in human TZM-bl cells assessed as inhibition of viral replication; assay type: functional, organism-based; settings: Human immunodeficiency virus 1, NL4-3, TZM-bl
[7] = Selectivity index, ratio of CC50 for human TZM-bl cells to EC50 for Human immunodeficiency virus 1 NL4-3; assay type: toxicity, cell-based; settings: read-out: Ratio CC50/EC50
[8] = Aqueous solubility of the compound at pH 7.4 by HPLC/UV analysis; assay type: physicochemical; settings: buffer
[9] = Aqueous solubility of the compound at pH 2 by HPLC/UV analysis; assay type: physicochemical; settings: buffer
[10] = tested on: Human immunodeficiency virus 1; test: Antiviral activity against multi-reverse transcriptase-resistant Human immunodeficiency virus 1; assay type: functional, organism-based
[11] = tested on: Human immunodeficiency virus 1; test: Antiviral activity against Human immunodeficiency virus 1 harboring reverse transcriptase K101E mutant; assay type: functional, organism-based
Procedure, shortened: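 EC50 against the resistant strain (RTMDR1, K101E or E138K), from experiments run at least in triplicate and reported as mean ± SD.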

Row | SMILES | EC50 [1] [nM] | t1/2 [2] [h] | CLH [3] [µL/min/mg] | t1/2 [4] [h] | CC50 [5] [nM] | EC50 [6] [nM] | selectivity ratio [7] | solubility [8] [µg/mL] | solubility [9] [µg/mL] | EC50 [10] [nM] | EC50 [11] [nM]
1 | Cc1cc(/C=C/C#N)cc(C)c1Oc1cc(Nc2ccc(C#N)cc2)c(N)cc1[N+](=O)[O-] | 11.3 | 0.783 | 150 | 2.32 | – | – | – | – | – | – | –
2 | Cc1cc(/C=C/C#N)cc(C)c1Nc1ccnc(Nc2ccc(C#N)cc2)n1 [RILPIVIRINE] | – | 0.567 | 200 | 2 | 19400 | – | – | – | – | – | –
3 | COC(=O)c1cc(N)c(Nc2ccc(C#N)cc2)cc1Oc1c(C)cc(/C=C/C#N)cc1C | – | – | – | – | > 22800 | 2.74 | > 8460 | 1.3 (≈ 2.96 µM) | 1.75 (≈ 3.99 µM) | – | –
4 | Cc1cc(/C=C/C#N)cc(C)c1Oc1cc(Nc2ccc(C#N)cc2)c(N)cc1C(N)=O | 9 | 0.583 | 200 | 2.03 | > 23600 | 0.87 | > 27100 | 0.63 (≈ 1.49 µM) | 2.1 (≈ 4.96 µM) | 0.31 | 8.8
5 | CNC(=O)c1cc(N)c(Nc2ccc(C#N)cc2)cc1Oc1c(C)cc(/C=C/C#N)cc1C | – | – | – | – | > 9200 | 5.72 | > 1610 | 1.32 (≈ 3.02 µM) | 8.63 (≈ 19.7 µM) | – | –
6 | Cc1cc(/C=C/C#N)cc(C)c1Oc1cc(Nc2ccc(C#N)cc2)c(N)cc1CO | 3.9 | 0.5 | 230 | 1.4 | 16300 | 0.53 | 30800 | 3.23 (≈ 7.87 µM) | 21 (≈ 51.2 µM) | 0.36 | 3.4
7 | Cc1cc(/C=C/C#N)cc(C)c1Oc1cc(Nc2ccc(C#N)cc2)c(N)cc1C(=O)O | – | – | – | – | 14900 | 230 | 65 | 117 (≈ 276 µM) | 4.4 (≈ 10.4 µM) | – | –

Reference: ChEMBL document CHEMBL2010661, “Optimization of 2,4-diarylanilines as non-nucleoside HIV-1 reverse transcriptase inhibitors” (Bioorg Med Chem Lett, 2012)
